proKLK7 act – activates the human kallikrein-7 zymogen; activation, % at 7 µM; 0.9% of 370,000 active; P49862; purified proKLK7, EDANS-DABCYL substrate fluorescence; 100% is mature enzyme control, 0% vehicle;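 active = activation above the mean of all tested compounds plus 3 SD, computed per campaign excluding outliers beyond control limits, cut at about 13% in these data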
SKN-1 block – inhibitors of C. elegans SKN-1 | 0.49% of 360,000 active | inhibition, % at 21.8 µM | C. elegans VP596 Pgst-4::GFP/RFP ratio, acrylamide-induced, 24 h;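 active = interference check ratio from 0.5 to 1.5 plus GFP to RFP signal ratio inhibition reaching or exceeding a fixed threshold, cut at about 30% in these data, passing the limit was not always enough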
Neddylation inh – blocks human cullin neddylation | 0.58% of 360,000 active | calls only at 25 µM | AID 651699 | P61081+Q13564 | TR-FRET cullin neddylation, biochemical; in the data active = inhibition above about 36%
Target sequence (P61081 whole entry, looked up): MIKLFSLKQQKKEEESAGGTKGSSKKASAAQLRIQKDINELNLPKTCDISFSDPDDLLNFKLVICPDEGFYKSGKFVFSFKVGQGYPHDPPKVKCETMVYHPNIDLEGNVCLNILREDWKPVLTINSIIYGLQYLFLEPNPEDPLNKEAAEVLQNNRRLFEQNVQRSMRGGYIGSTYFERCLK
Target sequence (Q13564 whole entry, looked up): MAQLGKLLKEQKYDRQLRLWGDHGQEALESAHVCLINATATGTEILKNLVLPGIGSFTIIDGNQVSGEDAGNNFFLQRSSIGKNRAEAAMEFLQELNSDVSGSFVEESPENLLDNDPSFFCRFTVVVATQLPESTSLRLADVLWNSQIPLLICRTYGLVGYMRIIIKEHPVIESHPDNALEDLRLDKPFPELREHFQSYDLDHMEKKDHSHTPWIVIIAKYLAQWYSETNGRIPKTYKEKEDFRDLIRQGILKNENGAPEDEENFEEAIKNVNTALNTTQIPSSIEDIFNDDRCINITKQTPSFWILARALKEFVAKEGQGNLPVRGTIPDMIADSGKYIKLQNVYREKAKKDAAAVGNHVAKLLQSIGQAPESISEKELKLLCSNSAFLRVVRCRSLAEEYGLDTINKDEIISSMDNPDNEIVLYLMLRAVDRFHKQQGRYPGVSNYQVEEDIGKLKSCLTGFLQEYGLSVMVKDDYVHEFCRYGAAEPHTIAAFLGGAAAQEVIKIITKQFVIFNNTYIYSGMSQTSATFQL
Tn6 DDE FP – disrupts Tn6 cyclic peptide binding to fibrin D-Dimer-E complex; P02675; Fibrin DD(E) TRITC-Tn6 fluorescence polarization displacement; inhibition, % at 8.3 µM; 0.21% of 370,000 active;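 active = inhibition above a per-campaign cutoff: mean of compounds within control limits plus 3 SD, cut at about 15% in these data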;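 also: 0% = median of all compound wells on the plate and 100% = blocking peptide control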
MT1-MMP act inh – MT1-MMP (human) activation inhibition; 0.061% of 360,000 active; P50281; GFP/RFP ratio change, % at 20 µM; HT1080 RFP-PRO-GFP cells, GFP/RFP ratio fluorescence, overnight; percent of plate control window, DMSO zero;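 active = GFP/RFP ratio change of at least 30% with cell ATP level not reduced by more than half and red fluorescence within 50% of control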
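system = RFP-PRO-GFP reporter HT1080 cells | dosing = 20 µM single dose, 1% DMSO | timing = overnight cell settling, then overnight compound exposure, 37 °C, 5% CO2 | read-out basis = GFP/RFP fluorescence ratio | controls = DMSO and RFP-L50D-GFP cell wells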
DDE Tn7 FP inh – inhibitors of Tn7 peptide binding to human fibrin DD(E). inhibition, % at 8.3 µM. 0.13% of 370,000 active. FP displacement of FITC-Tn7 peptide from fibrin DD(E); 0% = median of compound wells per plate. P02675;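 active = inhibition above the mean of compounds falling within the control limits plus 3 SD of them, cut at about 14% in these data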;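 also: 0% = plate median of compound wells and 100% = 10 µM Aha-Tn7 peptide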
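system = human fibrin DD(E) protein | quantity = DD(E) 2 µM final | medium = Tris/NaCl/CaCl2 buffer, pH 7.8 | also added = labelled Tn7 tracer, 0.1 µM | compound dosing = single point at 8.3 µM | timing = compound with protein 10 min, then 3 h after probe, room temperature | signal = FP measurement | benchmarks = Aha-Tn7 high control | repeats = one replicate per compound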
proKLK7 act conf – confirmation of human kallikrein-7 zymogen activators | shares compounds with proKLK7 act | purified proKLK7, EDANS-DABCYL substrate fluorescence; scaled: vehicle 0, mature enzyme 100 | activation, % at 7 µM | 68% of 3,200 active | AID 686949;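 active = activation, as change over the incubation, above the mean of all tested compounds plus 3 SD, cut at about 13% in these data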
EDANS interfere – counter-screen for kallikrein-7 activators: EDANS-DABCYL optical interference. EDANS-DABCYL substrate fluorescence interference, no enzyme, 4 h; solvent 0%, active enzyme control 100%. 80% of 3,200 active. activation, % at 7 µM. shares compounds with proKLK7 act. AID 686952;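 active = activation above the all-compound mean plus 3 SD, ignoring values outside control-based bounds, cut at about 4.8% in these data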;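 also: value is the 4 h activation minus the activation read at time zero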
K7 EDANS ctr – EDANS fluorescence interference in dose response, no enzyme | shares compounds with proKLK7 act | EDANS-DABCYL peptide fluorescence interference | EC50, µM | 20% of 250 active | AID 720493;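 active = compounds that raise the fluorescence signal in this interference counterscreen, with EC50 at or below 10 µM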;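 also: intact quenched peptide substrate alone read at 355 nm excitation and 520 nm emission; signal is fluorescence gain from T0 to T4 after four hours at room temperature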
The depositor's hits bear a star; i = inactive; / = not tested or not shown. Only some compounds are listed: those with a hit (about 2.2% of all), similar ones and a draw of the others.

SMILES	proKLK7 act	SKN-1 block	Neddylation inh	Tn6 DDE FP	MT1-MMP act inh	DDE Tn7 FP inh	proKLK7 act conf	EDANS interfere	others
CCc1ccccc1N=Nc1c(N)[nH]n(-c2ccccc2)c1=O	1	/	/	-9	/	6	/	/
Cc1ccc(C(=O)OCC(=O)N(C)c2ccccc2)cc1C	0	12	i	2	3	6	/	/
O=C(NCCCN1CCN(c2cccc(Cl)c2)CC1)c1ccc(N2CCCC2=O)cc1	1	-8	i	4	1	3	/	/
CC(=O)Oc1ccc2cc(-c3ccccc3)c(=O)oc2c1	216*	0	i	-11	3	-2	565*	570*
FC(F)(F)c1ccc(N2CCN(c3ncnc4c3nnn4Cc3ccccc3Cl)CC2)cc1	1	-11	i	-2	4	0	/	/
O=[N+]([O-])c1cccc(CP(=O)(c2ccccc2)c2ccccc2)c1	0	-23	i	-5	-2	3	/	/
N=c1c(C(=O)NCCN2CCOCC2)cc2c(=O)n3ccccc3nc2n1CCc1ccccc1	24*	-12	/	-1	-3	2	8	11*
COc1c2c(cc3c1c(=O)c1ccccc1n3C)OCO2	45*	/	/	-3	/	1	56*	77*
CNc1cncc(-c2cccnc2)n1	67*	15	/	2	2	-7	76*	79*
CCOC(=O)N1CCN(Cc2nc(-c3ccc(OC)cc3)no2)CC1	/	1	i	/	10	/	/	/
CC(=O)Oc1cc2oc(=O)cc(C)c2cc1OC(C)=O	68*	-12	/	0	5	5	77*	90*
Cn1c2ccccc2c(=O)c2cc(NCCCN3CCOCC3)ccc21	75*	-11	i	-2	12	1	70*	76*
CCOC(=O)c1[nH]c2ccc(OC)cc2c1NC(=O)CCN1CCC(C)CC1	21*	/	/	-2	/	7	9	6.8*
Cc1cc(C)c(C)c(OCCCCN(C)Cc2ccccc2)c1	0	1	i	-2	-4	6	/	/
COC(=O)c1cc2c(s1)-c1ccccc1OC2	82*	-2	/	-5	8	-1	76*	80*
COc1cc(OC)cc(C(=O)c2c(C)c(C#N)c3ccccn23)c1	-1	1	i	8	-8	-15	/	/
Cc1cc(=O)oc2c(CN3CCCC3)c(O)ccc12	45*	2	/	-1	-1	0	76*	75*
CCOc1ccccc1NC(=O)c1ccc2c(=O)n3c(nc2c1)CCCCC3	0	9	i	8	7	3	/	/
CCOc1ccc2nc3sc(C(=O)N4CCOCC4)c(N)c3cc2c1	13*	17	/	5	-2	-1	8	6.6*
Cc1nn(-c2ccccc2)c2sc(C(=O)OC3CCOC3=O)cc12 (stereo not drawn)	20*	18	/	8	3	2	11	13*
COCCCNC(=O)C(C#N)c1nc2ccccc2nc1N1CCCC1 (stereo not drawn)	0	-58	/	2	-5	-4	/	/
C=CCN(C(=O)c1ccc2c(c1)nnn2C)c1ccccc1	0	4	i	-3	3	5	/	/
CC1CN(Cc2cc(=O)oc3cc(O)ccc23)CC(C)O1 (stereo not drawn)	46*	13	/	-6	-1	-2	67*	67*
N=c1c(C(=O)NCc2ccccc2)cc2c(=O)n3ccccc3nc2n1CCCN1CCOCC1	13*	-13	/	0	3	2	2	3
Nc1nc2c(-c3ccc(Br)cc3)nnn2c2ccccc12	-1	3	i	1	-2	5	/	/
SMILES	proKLK7 act	SKN-1 block	Neddylation inh	Tn6 DDE FP	MT1-MMP act inh	DDE Tn7 FP inh	proKLK7 act conf	EDANS interfere	others
O=c1cc(CN2CCN(Cc3ccccc3)CC2)c2ccc(O)cc2o1	71*	12	/	1	-10	1	65*	72*
CCN1CCCC1CNC(=O)c1cc2c(-c3ccc(Cl)cc3)nn(C)c2s1 (stereo not drawn)	/	18	/	/	3	/	/	/
Cc1ccc2nc(NC(=O)c3ccc(Cn4cc(Cl)cn4)o3)sc2c1	57*	4	/	1	6	-4	-100	-81
CCCCCCn1c(=O)[nH]c2nc3cc(N)ccc3nc2c1=O	14*	/	/	-3	/	-5	19*	20*
CC1CCCCC1NC(=O)Cc1ccc(S(=O)(=O)N2CCOCC2)s1 (stereo not drawn)	0	-2	i	-1	0	4	/	/
C[C@]12c3[nH]c4cc(-c5ccco5)ccc4c3CCN1C(=O)[C@@H](CC(=O)NCCCn1ccnc1)C[C@@H]2C(=O)N1CCCCC1	105*	11	/	2	-2	2	40*	61*
Cc1c(O)ccc2c(CN3CCOCC3)cc(=O)oc12	41*	14	/	-2	-5	-4	65*	67*
COc1ccc(CCNC(=O)CN(C)S(=O)(=O)c2ccc3c(c2)CCC(=O)N3)cc1OC	0	-5	i	0	0	2	/	/
O=c1nc(-c2ccccc2Cl)c2cc(F)ccc2[nH]1	19*	5	/	-6	0	0	31*	26*	K7 EDANS ctr=i
COc1ccc(NC(=O)c2ccc(S(=O)(=O)N3CC(C)CC(C)C3)cc2)cc1S(N)(=O)=O (stereo not drawn)	18*	-7	/	-4	0	-4	24*	14*	K7 EDANS ctr=i
C[C@@]12CC[C@H]3OC(=O)C=C3C1CC[C@@]13CC(CCC12)[C@](CO)(O[C@H]1O[C@H](CO)[C@@H](O)[C@H](O)[C@H]1O)C3 (stereo partly drawn)	0	13	i	7	13	-3	/	/
Cc1ccc(-n2nnc(-c3nccs3)n2)cc1	0	29	i	-2	8	0	/	/
c1coc(C2Nc3ccccc3-c3nc4ccccc4n32)c1 (stereo not drawn)	16*	11	/	-2	-12	3	39*	40*
O=Cc1ccc(/C=C2\c3ccccc3C(=O)N2c2ccccc2)o1	34*	/	/	-6	/	-6	62*	59*
